# Measurements taken from ChEMBL document CHEMBL1138205, “Novel heterobivalent tacrine derivatives as cholinesterase inhibitors with notable selectivity toward butyrylcholinesterase” (J Med Chem, 2006).
# Activity calls are given as the source filed them. The rule behind the calls is not given here.
# Experiments:
# [1] = molecular target: Cholinesterases; ACHE & BCHE (Homo sapiens) (UniProt P06276+P22303); experiment: Selectivity for human BChE over human AChE
# In short: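 Ratio of IC50 for recombinant human AChE to IC50 for human plasma BChE. Both were measured by DTNB absorbance at 412 nm, pH 7.3, after 15 min enzyme–inhibitor preincubation at 25 °C. Acetyl- or butyrylthiocholine served as substrate. Each IC50 in duplicate from ≥4 inhibitor concentrations.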
# Cholinesterase = Cholinesterase (Homo sapiens, UniProt P06276); experiment: Inhibition of human plasma BChE; type: cell-free
# Cholinesterase, sequence (P06276 whole entry): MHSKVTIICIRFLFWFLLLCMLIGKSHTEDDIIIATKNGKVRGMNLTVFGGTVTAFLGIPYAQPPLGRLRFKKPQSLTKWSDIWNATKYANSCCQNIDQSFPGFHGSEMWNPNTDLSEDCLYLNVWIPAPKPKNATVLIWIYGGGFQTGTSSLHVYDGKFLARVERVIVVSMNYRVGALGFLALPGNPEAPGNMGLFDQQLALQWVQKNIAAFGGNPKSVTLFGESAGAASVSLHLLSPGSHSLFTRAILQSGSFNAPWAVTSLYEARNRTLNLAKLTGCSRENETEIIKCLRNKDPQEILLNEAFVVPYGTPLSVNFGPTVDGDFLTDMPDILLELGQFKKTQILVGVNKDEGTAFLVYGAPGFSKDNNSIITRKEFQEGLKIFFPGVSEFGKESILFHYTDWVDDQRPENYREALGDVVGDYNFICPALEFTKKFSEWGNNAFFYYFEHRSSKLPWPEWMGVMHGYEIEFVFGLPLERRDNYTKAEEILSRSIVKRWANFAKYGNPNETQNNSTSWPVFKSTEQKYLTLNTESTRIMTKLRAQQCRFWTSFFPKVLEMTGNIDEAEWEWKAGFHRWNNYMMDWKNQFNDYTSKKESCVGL
# In short: (§1)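 Ellman-type spectrophotometric assay at 412 nm in 100 mM sodium phosphate, 100 mM NaCl, pH 7.3, with DTNB. Enzymes: E. electricus AChE (soluble G4), recombinant T. californica AChE (Pichia pastoris, G4), recombinant human AChE (HEK 293, G2/G4), human plasma BChE (G4). Enzyme (~3 U/mL stock) and inhibitor preincubated 15 min at 25 °C. Acetylthiocholine (AChE) or butyrylthiocholine (BChE) then started the reaction. IC50 in duplicate from ≥4 inhibitor concentrations.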
# Acetylcholinesterase [2] = molecular target: Acetylcholinesterase (Torpedo californica, UniProt P04058); experiment: Inhibition of Torpedo californica AChE; parameters: species or system Tetronarce californica; in short: as §1
# Acetylcholinesterase (Torpedo californica, UniProt P04058), sequence (P04058 whole entry): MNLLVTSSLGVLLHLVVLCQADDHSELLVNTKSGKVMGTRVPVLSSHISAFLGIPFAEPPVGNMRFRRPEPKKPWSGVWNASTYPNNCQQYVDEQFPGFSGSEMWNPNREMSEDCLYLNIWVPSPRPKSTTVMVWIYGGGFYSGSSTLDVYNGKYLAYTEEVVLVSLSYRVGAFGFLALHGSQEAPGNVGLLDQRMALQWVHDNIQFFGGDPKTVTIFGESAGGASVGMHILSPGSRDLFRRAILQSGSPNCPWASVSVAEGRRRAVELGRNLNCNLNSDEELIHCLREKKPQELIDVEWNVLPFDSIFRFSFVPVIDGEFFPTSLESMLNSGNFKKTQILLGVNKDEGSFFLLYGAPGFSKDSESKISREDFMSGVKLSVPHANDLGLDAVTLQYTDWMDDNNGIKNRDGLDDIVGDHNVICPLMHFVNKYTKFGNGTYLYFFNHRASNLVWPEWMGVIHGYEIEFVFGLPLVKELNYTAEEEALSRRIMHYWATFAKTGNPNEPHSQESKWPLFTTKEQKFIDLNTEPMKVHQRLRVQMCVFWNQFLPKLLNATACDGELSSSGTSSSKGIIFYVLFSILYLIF
# Acetylcholinesterase [3] = molecular target: T1, Acetylcholinesterase (Homo sapiens, UniProt P22303); experiment: Inhibition of human AChE; in short: as §1
# T1 sequence (P22303 whole entry): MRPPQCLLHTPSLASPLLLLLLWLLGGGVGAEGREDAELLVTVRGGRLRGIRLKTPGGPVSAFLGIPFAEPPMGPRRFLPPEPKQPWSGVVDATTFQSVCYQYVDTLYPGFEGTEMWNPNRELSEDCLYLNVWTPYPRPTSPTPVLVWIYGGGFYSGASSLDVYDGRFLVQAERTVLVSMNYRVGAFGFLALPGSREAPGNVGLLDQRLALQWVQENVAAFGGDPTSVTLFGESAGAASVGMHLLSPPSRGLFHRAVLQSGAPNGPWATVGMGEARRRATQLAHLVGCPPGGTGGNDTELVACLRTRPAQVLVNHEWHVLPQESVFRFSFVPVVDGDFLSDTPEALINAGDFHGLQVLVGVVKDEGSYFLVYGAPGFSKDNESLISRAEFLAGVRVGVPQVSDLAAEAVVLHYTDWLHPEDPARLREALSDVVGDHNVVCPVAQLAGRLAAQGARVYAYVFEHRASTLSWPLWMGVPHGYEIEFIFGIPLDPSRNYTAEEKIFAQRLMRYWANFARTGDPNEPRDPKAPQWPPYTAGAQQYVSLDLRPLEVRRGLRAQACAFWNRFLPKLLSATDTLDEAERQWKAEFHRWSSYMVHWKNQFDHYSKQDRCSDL
# Acetylcholinesterase [4] = molecular target: Acetylcholinesterase (Electrophorus electricus, UniProt O42275); experiment: (§2) Inhibition of Electrophorus electricus AChE
# Acetylcholinesterase (Electrophorus electricus, UniProt O42275), sequence (O42275 whole entry): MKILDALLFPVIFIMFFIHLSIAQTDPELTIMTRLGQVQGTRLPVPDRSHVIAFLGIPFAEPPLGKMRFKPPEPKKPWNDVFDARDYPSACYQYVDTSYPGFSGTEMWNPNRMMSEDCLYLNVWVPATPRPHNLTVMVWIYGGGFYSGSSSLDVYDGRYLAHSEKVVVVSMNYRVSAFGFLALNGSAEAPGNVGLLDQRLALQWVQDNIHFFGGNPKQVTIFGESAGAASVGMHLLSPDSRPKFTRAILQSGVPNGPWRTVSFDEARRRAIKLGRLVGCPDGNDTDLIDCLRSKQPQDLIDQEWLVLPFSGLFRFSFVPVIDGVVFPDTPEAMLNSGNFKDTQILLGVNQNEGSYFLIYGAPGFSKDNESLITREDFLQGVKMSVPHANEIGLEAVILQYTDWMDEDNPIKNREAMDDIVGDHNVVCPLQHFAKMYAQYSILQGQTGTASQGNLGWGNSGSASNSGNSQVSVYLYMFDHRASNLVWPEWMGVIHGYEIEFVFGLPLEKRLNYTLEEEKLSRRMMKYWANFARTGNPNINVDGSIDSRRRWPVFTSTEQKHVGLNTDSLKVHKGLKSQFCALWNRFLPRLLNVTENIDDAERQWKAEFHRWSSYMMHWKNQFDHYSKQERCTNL
# Acetylcholinesterase [5] = molecular target: T1, Acetylcholinesterase; experiment: Inhibition of human AChE at 100 uM
# [6] = molecular target: Acetylcholinesterase (Electrophorus electricus) (UniProt O42275); experiment: Inhibition of Electrophorus electricus AChE at 100 uM
# Acetylcholinesterase (Electrophorus electricus), sequence (O42275 24-633 limits assumed): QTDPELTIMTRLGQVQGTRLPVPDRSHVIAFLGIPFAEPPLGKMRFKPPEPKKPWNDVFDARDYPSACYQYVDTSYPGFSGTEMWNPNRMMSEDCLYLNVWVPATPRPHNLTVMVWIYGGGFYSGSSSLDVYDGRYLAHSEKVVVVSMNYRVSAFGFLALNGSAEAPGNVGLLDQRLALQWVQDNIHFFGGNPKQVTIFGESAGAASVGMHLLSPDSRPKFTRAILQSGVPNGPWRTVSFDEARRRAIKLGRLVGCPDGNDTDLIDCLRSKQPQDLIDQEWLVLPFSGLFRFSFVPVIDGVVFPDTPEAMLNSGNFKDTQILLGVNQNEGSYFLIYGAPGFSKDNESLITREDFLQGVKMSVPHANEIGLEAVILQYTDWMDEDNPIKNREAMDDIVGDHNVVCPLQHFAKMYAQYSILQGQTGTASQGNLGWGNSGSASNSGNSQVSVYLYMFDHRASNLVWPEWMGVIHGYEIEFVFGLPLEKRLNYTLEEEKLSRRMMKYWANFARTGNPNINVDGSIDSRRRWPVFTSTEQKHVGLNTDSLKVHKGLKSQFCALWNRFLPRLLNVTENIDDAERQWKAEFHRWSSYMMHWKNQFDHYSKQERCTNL
# [7] = molecular target: Acetylcholinesterase (Electrophorus electricus) (UniProt O42275); experiment: as §2
# Cholinesterases; ACHE & BCHE (Homo sapiens), sequence (P06276 whole entry, looked up): as the sequence (P06276 whole entry) above
# Cholinesterases; ACHE & BCHE (Homo sapiens), sequence (P22303 whole entry, looked up): as the sequence (P22303 whole entry) above
compound,measurement,setting,value
COc1cc(CCC(=O)NNc2c3c(nc4ccccc24)CCCC3)cc(OC)c1OC,Ratio IC50,[1],30.2
same,IC50,Cholinesterase,12.1 nM
same,IC50,Acetylcholinesterase [2],40.1 nM
same,IC50,Acetylcholinesterase [3],365 nM
COc1cc(C(=O)NCCC(=O)NNc2c3c(nc4ccccc24)CCCC3)cc(OC)c1OC,Ratio IC50,[1],6.97
same,IC50,Acetylcholinesterase [4],100 nM
same,IC50,Cholinesterase,12.8 nM
same,IC50,Acetylcholinesterase [2],49.5 nM
same,IC50,Acetylcholinesterase [3],89.2 nM
CCOCC(=O)CCCCCCCNC(=O)c1cc(OC)c(OC)c(OC)c1,IC50,Acetylcholinesterase [4],> 250000 nM
COc1cc(CCC(=O)NCC(=O)NNc2c3c(nc4ccccc24)CCCC3)cc(OC)c1OC,Ratio IC50,[1],1.7
same,IC50,Acetylcholinesterase [4],122 nM
same,IC50,Cholinesterase,24 nM
same,IC50,Acetylcholinesterase [2],40.1 nM
same,IC50,Acetylcholinesterase [3],40.7 nM
COc1cc(C(=O)NNc2c3c(nc4ccccc24)CCCC3)cc(OC)c1OC,Ratio IC50,[1],227
same,IC50,Acetylcholinesterase [4],2260 nM
same,IC50,Cholinesterase,1.7 nM
same,IC50,Acetylcholinesterase [2],21.1 nM
same,IC50,Acetylcholinesterase [3],386 nM
COc1cc(C(=O)NCCCCC(=O)NNc2c3c(nc4ccccc24)CCCC3)cc(OC)c1OC,Ratio IC50,[1],10.1
same,IC50,Acetylcholinesterase [4],20.2 nM
same,IC50,Cholinesterase,1.68 nM
same,IC50,Acetylcholinesterase [2],18.1 nM
same,IC50,Acetylcholinesterase [3],17 nM
COc1cc(C(=O)NCCCCCCC(=O)NNc2c3c(nc4ccccc24)CCCC3)cc(OC)c1OC,Ratio IC50,[1],10.8
same,IC50,Acetylcholinesterase [4],9.76 nM
same,IC50,Cholinesterase,0.523 nM
same,IC50,Acetylcholinesterase [2],25.2 nM
same,IC50,Acetylcholinesterase [3],5.65 nM
COc1cc(CCC(=O)NCCCC(=O)NNc2c3c(nc4ccccc24)CCCC3)cc(OC)c1OC,Ratio IC50,[1],319
same,IC50,Acetylcholinesterase [4],52.1 nM
same,IC50,Cholinesterase,0.226 nM
same,IC50,Acetylcholinesterase [2],158 nM
same,IC50,Acetylcholinesterase [3],72.1 nM
COc1cc(C(=O)NCCCC(=O)NNc2c3c(nc4ccccc24)CCCC3)cc(OC)c1OC,Ratio IC50,[1],33.8
same,IC50,Acetylcholinesterase [4],60.5 nM
same,IC50,Cholinesterase,7.13 nM
same,IC50,Acetylcholinesterase [2],26.3 nM
same,IC50,Acetylcholinesterase [3],241 nM
COc1cc(C(=O)NCCCCCCCC(=O)NN)cc(OC)c1OC,IC50,Acetylcholinesterase [4],18000 nM
COc1cc(C(=O)NCC(=O)NNc2c3c(nc4ccccc24)CCCC3)cc(OC)c1OC,Ratio IC50,[1],1.87
same,IC50,Acetylcholinesterase [4],104 nM
same,IC50,Cholinesterase,27.6 nM
same,IC50,Acetylcholinesterase [2],163 nM
same,IC50,Acetylcholinesterase [3],51.6 nM
COc1cc(C(=O)NCCCCCC(=O)NNc2c3c(nc4ccccc24)CCCC3)cc(OC)c1OC,Ratio IC50,[1],18.8
same,IC50,Acetylcholinesterase [4],20.1 nM
same,IC50,Cholinesterase,0.969 nM
same,IC50,Acetylcholinesterase [2],55.7 nM
same,IC50,Acetylcholinesterase [3],18.2 nM
COc1cc(CCC(=O)NCCC(=O)NNc2c3c(nc4ccccc24)CCCC3)cc(OC)c1OC,Ratio IC50,[1],22.4
same,IC50,Acetylcholinesterase [4],102 nM
same,IC50,Cholinesterase,6.03 nM
same,IC50,Acetylcholinesterase [2],68.9 nM
same,IC50,Acetylcholinesterase [3],135 nM
NNc1c2c(nc3ccccc13)CCCC2,IC50,Acetylcholinesterase [4],13000 nM
CCN(CC)C(C)C(=O)N1c2ccccc2Sc2ccccc21 (stereo not drawn),Ratio IC50,[1],12000
same,IC50,Cholinesterase,3370 nM
same,Activity,Acetylcholinesterase [5],inactive
same,Activity,[6],inactive
same,IC50,Acetylcholinesterase [2],34700 nM
COc1cc(CCC(=O)NCCCCC(=O)NNc2c3c(nc4ccccc24)CCCC3)cc(OC)c1OC,Ratio IC50,[1],424
same,IC50,Acetylcholinesterase [4],54.7 nM
same,IC50,Cholinesterase,0.139 nM
same,IC50,Acetylcholinesterase [2],102 nM
same,IC50,Acetylcholinesterase [3],59 nM
COc1cc(C(=O)NCCCCCCCC(=O)NNc2c3c(nc4ccccc24)CCCC3)cc(OC)c1OC,Ratio IC50,[1],17.9
same,IC50,Acetylcholinesterase [4],3.25 nM
same,Activity,[7],3.23 nM
same,IC50,Cholinesterase,0.293 nM
same,IC50,Acetylcholinesterase [2],17.2 nM
same,IC50,Acetylcholinesterase [3],5.24 nM
COc1cc(CCC(=O)NCCCCCC(=O)NNc2c3c(nc4ccccc24)CCCC3)cc(OC)c1OC,Ratio IC50,[1],59.5
same,IC50,Acetylcholinesterase [4],20.2 nM
same,IC50,Cholinesterase,0.141 nM
same,IC50,Acetylcholinesterase [2],39.8 nM
same,IC50,Acetylcholinesterase [3],8.39 nM
